Laboratory results: ChEMBL document CHEMBL1782055, “2,3-dideoxy hex-2-enopyranosid-4-uloses as promising new anti-tubercular agents: design, synthesis, biological evaluation and SAR studies” (Eur J Med Chem, 2011)

Legend:
Assay type in all cases: functional
[1] = system: Mycobacterium tuberculosis; assay: Antitubercular activity against isoniazid-resistant Mycobacterium tuberculosis 433 after 24 hrs by BACTEC radiometric susceptibility assay; conditions: Mycobacterium tuberculosis, 433, 24 h
Method in brief: (§1)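 BACTEC radiometric assay in 7H12 (12B) medium with 14C-palmitic acid as substrate; 14CO2 output read daily as Growth Index (GI) at 37 °C ± 1 °C. H37Rv inoculum grown in 12B vial to GI around 300. Compounds dissolved in DMSO. Control vial held 1:100 diluted bacterial suspension. Reading continued until control GI reached 30 or more. Daily change in GI compared with control to set susceptibility and MIC.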

[2] = system: Mycobacterium tuberculosis; assay: Antitubercular activity against rifampin and isoniazid-resistant Mycobacterium tuberculosis 2643 after 24 hrs by BACTEC radiometric susceptibility assay; conditions: Mycobacterium tuberculosis, 2643, 24 h; method in brief: as §1
[3] = system: Mycobacterium tuberculosis; assay: Antitubercular activity against rifampin and isoniazid-resistant Mycobacterium tuberculosis TB-1678/05 after 24 hrs by BACTEC radiometric susceptibility assay; conditions: TB-1678/05, 24 h; method in brief: as §1
[4] = system: Mycobacterium tuberculosis; assay: Antitubercular activity against ethambutol-resistant Mycobacterium tuberculosis TB-2506/06 after 24 hrs by BACTEC radiometric susceptibility assay; conditions: TB-2506/06, 24 h; method in brief: as §1

Measured: MIC

CC(C)CCO[C@@H]1C=CC(=O)[C@@H](COC(=O)C(C)(C)C)O1
1.56 µg/mL: [1] | [2] | [3] | [4]
